Laboratory results from ChEMBL document CHEMBL3243989, “Antibacterial N-[omega, omega'-bis(alicyclic and aryl)-sec-alkyl]poly(methylene)triamine and -tetramine hydrochloride salts” (J Med Chem, 1979).
The source made the active and inactive calls. The rule behind the calls is not given here.

How the values were obtained:
Staphylococcus aureus [1] = assay: Antibacterial activity against Staphylococcus aureus MB2865 assessed as growth inhibition; type: functional
Procedure, shortened: (§1)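 MIC (µg/mL) by in vitro growth inhibition in an assay system at pH 7.4. Tetracycline was run routinely to check medium, incubation conditions and inoculum virility.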

Streptococcus pyogenes = assay: Antibacterial activity against Streptococcus pyogenes assessed as growth inhibition at 2 to 8 ug/mL; type: functional, organism-based
Bacillus subtilis = assay: Antibacterial activity against Bacillus subtilis MB964 assessed as growth inhibition; type: functional; procedure, shortened: as §1
Pseudomonas aeruginosa [2] = assay: Antibacterial activity against Pseudomonas aeruginosa MB2245 assessed as growth inhibition; type: functional; procedure, shortened: as §1
Proteus vulgaris = assay: Antibacterial activity against Proteus vulgaris MB838 assessed as growth inhibition at 200 ug/mL; type: functional, organism-based
Pseudomonas aeruginosa [3] = assay: Antibacterial activity against Pseudomonas aeruginosa MB418 assessed as growth inhibition; type: functional; procedure, shortened: as §1
Staphylococcus aureus [4] = assay: Antibacterial activity against Staphylococcus aureus MB108 assessed as growth inhibition; type: functional; procedure, shortened: as §1
[5] = system: Bordetella bronchiseptica; assay: Antibacterial activity against Bordetella bronchiseptica MB3551 assessed as growth inhibition; type: functional; procedure, shortened: as §1
Pasteurella multocida = assay: Antibacterial activity against Pasteurella multocida MB7 assessed as growth inhibition at 2 to 8 ug/mL; type: functional, organism-based
[6] = system: Bordetella bronchiseptica; assay: Antibacterial activity against Bordetella bronchiseptica MB905 assessed as growth inhibition; type: functional; procedure, shortened: as §1
Escherichia coli = assay: Antibacterial activity against Escherichia coli MB2884 assessed as growth inhibition; type: functional; procedure, shortened: as §1
[7] = system: Corynebacterium pseudodiphtheriticum; assay: Antibacterial activity against Corynebacterium pseudodiphtheriticum assessed as growth inhibition at 2 to 8 ug/mL; type: functional, organism-based
Salmonella = assay: Antibacterial activity against Salmonella schottmuelleri MB2837 assessed as growth inhibition; type: functional; procedure, shortened: as §1
Klebsiella aerogenes = assay: Antibacterial activity against Klebsiella aerogenes MB1503 assessed as growth inhibition; type: functional; procedure, shortened: as §1

| SMILES | MIC (Staphylococcus aureus [1]) [µg/mL] | growth inhibition (GI) (Streptococcus pyogenes) | MIC (Bacillus subtilis) [µg/mL] | MIC (Pseudomonas aeruginosa [2]) [µg/mL] | growth inhibition (GI) (Proteus vulgaris) | MIC (Pseudomonas aeruginosa [3]) [µg/mL] | MIC (Staphylococcus aureus [4]) [µg/mL] | MIC [5] [µg/mL] | growth inhibition (GI) (Pasteurella multocida) | MIC [6] [µg/mL] | MIC (Escherichia coli) [µg/mL] | growth inhibition (GI) [7] | MIC (Salmonella) [µg/mL] | MIC (Klebsiella aerogenes) [µg/mL] |
| --- | --- | --- | --- | --- | --- | --- | --- | --- | --- | --- | --- | --- | --- | --- |
| CC(C)(C)c1ccc(CCCC(CCCc2ccc(C(C)(C)C)cc2)NCCNCCNCCN)cc1.Cl | 30 | Active | 15 | 100 | inactive | 100 | 20 | 60 | Active | 8 | 60 | inactive | 8 | 50 |
| Cl.NCCCNCCCNC(CCc1ccc2ccccc2c1)CCc1ccc2ccccc2c1 | 8 | Active | 8 | 100 | inactive | 40 | 6 | 4 | Active | 4 | 15 | inactive | 8 | 20 |
| CC1(C)C2CCC(C2)C1CCC(CCC1C2CCC(C2)C1(C)C)NCCCN(CCCN)CCCN.Cl (stereo not given) | 4 | Active | 4 | 30 | inactive | 50 | 6 | 2 | Active | 4 | 50 | inactive | 4 | 30 |
| Cl.NCCNCCNCCNC(CCCC1CCCCC1)CCCC1CCCCC1 | 15 | Active | 4 | 30 | inactive | 30 | 6 | 4 | Active | 6 | 10 | inactive | 6 | 6 |
| Cl.NCCNCCNCCNC(CCC1CCCCC1)CCC1CCCCC1 | 30 | Active | 6 | 30 | inactive | 40 | 6 | 4 | Active | 6 | 20 | inactive | 4 | 15 |
| Cc1ccc(C(C)(C)C)cc1CCCC(CCCc1cc(C(C)(C)C)ccc1C)NCCCNCCCNCCCN.Cl | 8 | Active | 6 | 50 | inactive | 40 | 20 | 8 | Active | 8 | 100 | inactive | 8 | 200 |
| CC(C)(C)c1ccc(CCC(CCc2ccc(C(C)(C)C)cc2)NCCCNCCCN)cc1.Cl | 15 | Active | 2 | 15 | inactive | 8 | 6 | 4 | Active | 4 | 6 | inactive | 4 | 15 |
| CC(C)c1ccc(CCCC(CCCc2ccc(C(C)C)cc2)NCCNCCNCCN)cc1.Cl | 20 | Active | 4 | 80 | inactive | 8 | 6 | 30 | Active | 30 | 15 | inactive | 10 | 60 |
| Cl.NCCCNCCCNC(CCCC1CCCCC1)CCCC1CCCCC1 | 8 | Active | 4 | 8 | inactive | 8 | 4 | 4 | Active | 4 | 8 | inactive | 4 | 4 |
| CC1(C)C2CCC(C2)C1CCC(CCC1C2CCC(C2)C1(C)C)NCCN(CCN)CCN.Cl (stereo not given) | 8 | Active | 4 | 8 | inactive | 50 | 4 | 4 | Active | 4 | 8 | inactive | 4 | 8 |
| CC1(C)C2CCC(C2)C1CCC(CCC1C2CCC(C2)C1(C)C)NCCNCCCNCCN.Cl (stereo not given) | 6 | Active | 6 | 15 | inactive | 30 | 6 | 6 | Active | 8 | 8 | inactive | 6 | 10 |
| Cl.NCCNCCNC(CCC1CCCCC1)CCC1CCCCC1 | 15 | Active | 4 | 100 | inactive | 100 | 4 | 4 | Active | 4 | 10 | inactive | 2 | 8 |
| CC(C)c1ccc(CCC(CCc2ccc(C(C)C)cc2)NCCNCCNCCN)cc1.Cl | 30 | Active | 6 | 60 | inactive | 40 | 6 | 15 | Active | 8 | 30 | inactive | 4 | 40 |
| Cc1ccc(CCC(CCc2ccc(C)cc2)NCCCNCCCN)cc1.Cl | 50 | Active | 4 | 40 | inactive | 60 | 30 | 6 | Active | 4 | 50 | inactive | 10 | 15 |
| CC1(C)C2CCC(C2)C1CCC(CCC1C2CCC(C2)C1(C)C)NCCCNCCNCCCN.Cl (stereo not given) | 8 | Active | 4 | 15 | inactive | 30 | 4 | 4 | Active | 4 | 30 | inactive | 4 | 15 |
